Assay [1] is described as follows: inhibitors of TNFa-induced NFkB p65 translocation, primary screen, imaging, HUVEC, MLSMR starter and 10KST1 sets (AID 438;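 active = inhibition above 20% together with a positive visual image hit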;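 note: compound added about 3h40 before a 20 min TNFalpha stimulation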;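 for inhibition: signal is the nuclear over cytoplasmic p65 intensity ratio per well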). Particulars: HUVEC TNFa-induced p65 nuclear translocation; cell count: measured here: nuclei count (cytotoxicity indicator), at 2.08 µM; inhibition: at 2 µM, stronger effect = higher value, 0% TNFa-plus-vehicle, 100% no-TNFa wells.
Assay [2] can be described thus: inhibitors of mutant huntingtin aggregation, primary screen, imaging, exon1htt(103Q)mCFP cells, high-content imaging (AID 483;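 active = visual image review flags a hit and inhibition of aggregation exceeds 20%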;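 note: compound exposure lasted 3 days before fixation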;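 for nuclei count: percent of the per-plate median nuclei count of sample wells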). As to conditions: exon1htt(103Q)mCFP cell line, aggregate imaging, at 2 µM; inhibition of aggregation: stronger effect = higher value; nuclei count: measured here: cell count, toxicity.
Assay [3] can be described thus: inhibitors of E-selectin induction by TNFa, primary screen, imaging, HUVEC, immunofluorescence, MLSMR starter and 10KST1 sets (AID 487;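 active = visually confirmed hit in the image check and inhibition above 20%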;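 for inhibition: signal is fraction of cell area covered by stained E-selectin grains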;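 for nuclei count: 100% = median nuclei count of all wells on the same plate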). As to conditions: HUVEC TNFalpha-induced E-selectin immunofluorescence imaging, at 2 µM; inhibition: stronger effect = higher value; nuclei count: measured here: cell number, toxicity.
Assay [4] concerns the target Voltage-gated potassium channel subunit beta-2 (Rattus norvegicus) (UniProt P62483). Briefly: KvBeta enzyme negative modulators, primary screen, biochemical, NADPH fluorescence (AID 622;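 active = fluorescence slope higher than the sample average by over 3 SD, cut at about -0.22 in these data, passing the limit was not always enough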;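 note: slope of raw intensity against log time taken from 70 to 1610 s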). Particulars: recombinant KvBeta, 4-cyanobenzaldehyde reduction, at 10 µM, stronger effect = higher value.
The target is the same in assay [5]. Briefly: KvBeta positive modulators, primary screen, biochemical, NADPH fluorescence (AID 623;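 active = NADPH fluorescence slope more negative than the mean of all samples by about 3 SD, 99.7% confidence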;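 note: fluorescence intensity change per second fitted from 20 to 320 s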). As to conditions: Recombinant KvBeta, NADPH fluorescence decrease slope, 10 min; at 10 µM; stronger effect = lower value.
Assay [6] has as its target Muscarinic acetylcholine receptor M4 (Homo sapiens) (UniProt P08173). Briefly: compounds altering M4/GIRK thallium flux, either direction, primary screen, M4 allosteric agonist project, cell-based, HEK293 M4/GIRK, BTC-AM (AID 625;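 active = fluorescence slope after compound addition differing from the mean of all tested samples at 99.7% confidence, mostly higher but some lower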;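 note: thallium influx through GIRK channels coupled to M4 in HEK293 cells with BTC-AM dye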). Particulars: at 10 µM, actives lie on both sides. The essentials:
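Assay system: HEK293 cells with M4 receptor and GIRK channels / Controls: carbachol and DMSO controls / Schedule: 1 h dye loading, 2 min kinetic read / Technique: kinetic fluorescence with BTC-AM dye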

Assay [7] in a line: inhibitors of Sendai virus-induced IRF3 signaling, primary screen, TLR/RLR signaling modifier project, cell-based, Sendai virus stimulus, luciferase, 10K MLSCN set (AID 602276).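 Note: firefly luciferase from ISG56 promoter only with Renilla not read in this screen; 0% = Sendai virus plus DMSO and 100% = medium plus DMSO without virus.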 Particulars: HEK293 RL24 IRF3 luciferase reporter, at 10 µM, stronger effect = higher value. (In a reporter assay the amount or activity of a reporter protein is the signal.)
The nature of assay [8]: inhibitors of poly I:C-induced TLR3 signaling, primary screen, cell-based, poly I:C stimulus, luciferase, 10K MLSCN set (AID 602277;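 active = inhibition of the reporter signal at or above 50%; inactive = inhibition below 50%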). As to conditions: HEK293-TLR3 RL24 IRF3 luciferase reporter, at 10 µM, stronger effect = higher value.

Active and inactive are the calls of the source.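 Rule for the calls, unless noted: active = inhibition at or above 50% at 10 µM; inactive = inhibition below 50%.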

Chain of Muscarinic acetylcholine receptor M4 (Homo sapiens) (P08173 whole entry, looked up): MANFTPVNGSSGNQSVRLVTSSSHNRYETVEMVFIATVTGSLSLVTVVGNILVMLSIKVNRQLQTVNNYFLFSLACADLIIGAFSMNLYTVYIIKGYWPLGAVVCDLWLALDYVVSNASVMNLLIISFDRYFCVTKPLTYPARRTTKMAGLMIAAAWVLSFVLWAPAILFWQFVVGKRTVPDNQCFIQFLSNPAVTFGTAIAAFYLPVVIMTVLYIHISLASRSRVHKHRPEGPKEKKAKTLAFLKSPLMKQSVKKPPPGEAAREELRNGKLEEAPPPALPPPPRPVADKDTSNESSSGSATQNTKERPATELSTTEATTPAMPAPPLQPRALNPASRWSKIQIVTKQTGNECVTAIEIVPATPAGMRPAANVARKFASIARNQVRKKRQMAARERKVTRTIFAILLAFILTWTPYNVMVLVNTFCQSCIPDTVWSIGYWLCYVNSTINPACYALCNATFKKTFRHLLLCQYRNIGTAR
Chain of Voltage-gated potassium channel subunit beta-2 (Rattus norvegicus) (P62483 whole entry, looked up): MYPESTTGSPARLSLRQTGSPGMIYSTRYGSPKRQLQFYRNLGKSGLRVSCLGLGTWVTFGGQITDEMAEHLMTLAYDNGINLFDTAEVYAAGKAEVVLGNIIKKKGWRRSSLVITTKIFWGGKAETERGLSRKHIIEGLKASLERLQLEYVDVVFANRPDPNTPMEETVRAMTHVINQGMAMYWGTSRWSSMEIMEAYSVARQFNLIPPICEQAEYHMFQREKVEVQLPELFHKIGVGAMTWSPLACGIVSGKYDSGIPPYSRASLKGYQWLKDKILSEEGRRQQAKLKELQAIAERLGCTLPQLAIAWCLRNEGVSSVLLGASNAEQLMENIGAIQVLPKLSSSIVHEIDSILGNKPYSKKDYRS

Consider `CCN1CCCC1CNCc1ccc(Cl)cc1Cl` (centres undefined), for which the cell count in assay [1] was determined as 474. Besides, the inhibition in assay [1] is 13.6% (inactive); in assay [3] it was -106% (inactive); in assay [7], -5.98% (inactive); in assay [8] it was 5.14% (inactive). Besides, the inhibition of aggregation in assay [2] is 1.2% (inactive). Further, the nuclei count was found to be 87.1% in assay [2] and 152% in assay [3]. In addition, the fluorescence slope in assay [4] was -0.316 (inactive); in assay [6] it was 0.0068 (inactive). The NADPH fluorescence slope in assay [5] was -1.4e-06 (inactive).

With `CCN(CC)C(=O)CSc1nc2ccc(NC(=O)CSc3nccn3C)cc2s1`, the cell count in assay [1] is 729. The inhibition was -2.4% (inactive) in assay [1], 19.3% (inactive) in assay [3], -9.79% (inactive) in assay [7] and -19.1% (inactive) in assay [8]. Moreover, in assay [2], the inhibition of aggregation is -36.9% (inactive). In addition, the nuclei count in assay [2] was 116%; in assay [3], 94.3%. The fluorescence slope in assay [4] was -0.577 (inactive); in assay [6], 0.00661 (inactive). Further, the NADPH fluorescence slope in assay [5] was -1.3e-05 (inactive).

For the molecule `COc1ccc2c(=O)c3c(=O)n(Cc4ccco4)c(C(C)C)nc3oc2c1`, in assay [1], the cell count worked out at 436. Besides, the inhibition in assay [1] was -3.9% (inactive); in assay [3], -15.2% (inactive); in assay [7], 4.04% (inactive); in assay [8], 9.95% (inactive). In assay [2], the inhibition of aggregation was -10.1% (inactive). For the same molecule, the nuclei count is 91.7% in assay [2] and 107% in assay [3]. Further, the fluorescence slope in assay [4] is -0.564 (inactive); in assay [6], 0.00474 (inactive). In assay [5], the NADPH fluorescence slope was -2.1e-05 (inactive).

As for `CCOC(=O)c1ccc(NC(=O)N2CCN(CCc3ccccc3)CC2)cc1`, the cell count in assay [1] turned out to be 361. Further, the inhibition was 2.5% (inactive) in assay [1], 20.3% (inactive) in assay [3], 6.1% (inactive) in assay [7] and -14.9% (inactive) in assay [8]. Besides, in assay [2], the inhibition of aggregation was 18.6% (inactive). Besides, the nuclei count turned out to be 84.1% in assay [2] and 75.8% in assay [3]. The fluorescence slope in assay [4] was -0.475 (inactive); in assay [6] it was 0.00422 (inactive). The NADPH fluorescence slope in assay [5] was -4.1e-05 (inactive).

Turning to `O=C(CN1CCC(n2nnc3cc(F)ccc32)CC1)Nc1ccc2c(c1)CCC2`, the cell count in assay [1] came to 590. For the same molecule, the inhibition in assay [1] was -57.1% (inactive); in assay [3], -84.4% (inactive); in assay [7], 14.8% (inactive); in assay [8], 1.94% (inactive). In addition, the inhibition of aggregation in assay [2] is -14.1% (inactive). Also, the figures for the nuclei count in assay [2] and in assay [3] were 112% and 108%, respectively. Besides, the results for the fluorescence slope in assay [4] and in assay [6] were -0.364 (inactive) and 0.00687 (inactive), respectively. For the same molecule, the NADPH fluorescence slope in assay [5] is -1.5e-05 (inactive).

On to `O=C(Cn1cnc2c(nnn2-c2ccc(F)cc2)c1=O)NCc1ccco1`, for which, in assay [1], the cell count turned out to be 657. Moreover, the inhibition in assay [1] was 9.2% (inactive); in assay [3], -8.8% (inactive); in assay [7], 5.73% (inactive); in assay [8] it was 12% (inactive). Also, the inhibition of aggregation in assay [2] was -33.9% (inactive). Besides, the nuclei count was determined as 78.6% in assay [2] and 122% in assay [3]. The fluorescence slope was -0.596 (inactive) in assay [4] and 0.00537 (inactive) in assay [6]. In assay [5], the NADPH fluorescence slope was -4.4e-06 (inactive).

Regarding `COCCn1c(=O)[nH]c2cc(C(=O)NCc3cccnc3)ccc2c1=O`, in assay [1], the cell count came to 744. Also, the inhibition in assay [1] is 3.8% (inactive); in assay [3], 56.4% (active); in assay [7], 10.8% (inactive); in assay [8], 13.4% (inactive). Further, the inhibition of aggregation in assay [2] is 7.4% (inactive). For the same molecule, the nuclei count was determined as 93.8% in assay [2] and 102% in assay [3]. Besides, the figures for the fluorescence slope in assay [4] and in assay [6] were -0.302 (inactive) and 0.00755 (inactive), respectively. Further, in assay [5], the NADPH fluorescence slope was -4.8e-05 (inactive).

For the molecule `CC(=O)c1cc(-c2ccccc2)n(CC(=O)N2CCC(N3CCCCC3)CC2)c1C`, the cell count in assay [1] was 263. For the same molecule, the inhibition is 7.9% (inactive) in assay [1], -37.4% (inactive) in assay [3], 14.8% (inactive) in assay [7] and 30.7% (inactive) in assay [8]. Also, the inhibition of aggregation in assay [2] is -0.7% (inactive). The nuclei count in assay [2] amounted to 96.8%; in assay [3] it was 115%. Moreover, the results for the fluorescence slope in assay [4] and in assay [6] were -0.545 (inactive) and 0.00662 (inactive), respectively. Moreover, the NADPH fluorescence slope in assay [5] was -3.5e-05 (inactive).

`C#CCN1C(=O)C(O)(CC(=O)c2cccc(OC)c2)c2ccccc21` (centres undefined): in assay [1], the cell count worked out at 429. In addition, the inhibition is 1.2% (inactive) in assay [1], -130% (inactive) in assay [3], 10.4% (inactive) in assay [7] and 14.1% (inactive) in assay [8]. In addition, the inhibition of aggregation in assay [2] is -0.5% (inactive). In addition, the values for the nuclei count in assay [2] and in assay [3] were 96.2% and 163%, respectively. Also, the fluorescence slope in assay [4] was -0.337 (inactive); in assay [6], 0.00596 (inactive). The NADPH fluorescence slope in assay [5] is -6.5e-05 (inactive).

For `CN1CCN(CC(=O)Nc2ccc(Cl)cc2Cl)CC1`, the cell count in assay [1] was determined as 445. In addition, the inhibition in assay [1] is -3.5% (inactive); in assay [3], 66.8% (inactive); in assay [7], 11% (inactive); in assay [8] it was 14.7% (inactive). Also, the inhibition of aggregation in assay [2] is 0% (inactive). Further, the nuclei count turned out to be 103% in assay [2] and 78.8% in assay [3]. For the same molecule, the fluorescence slope in assay [4] is -0.619 (inactive); in assay [6], 0.00642 (inactive). Moreover, in assay [5], the NADPH fluorescence slope is 7.6e-06 (inactive).

As to `COc1ccccc1NC(=O)C1=C(C)Nc2ncnn2C1c1ccc(C)o1` (centres undefined), the cell count in assay [1] was 355. The inhibition was 14.6% (inactive) in assay [1], 56.5% (inactive) in assay [3], 19.9% (inactive) in assay [7] and 20.2% (inactive) in assay [8]. Also, the inhibition of aggregation in assay [2] is 24.5% (inactive). In addition, the nuclei count in assay [2] turned out to be 90.6%; in assay [3], 85.1%. Further, the fluorescence slope in assay [4] is -0.554 (inactive); in assay [6] it was 0.00338 (inactive). Besides, the NADPH fluorescence slope in assay [5] was -0.000118 (inactive).

Take `c1ccc(CC2CCN(Cc3nc(-c4ccccc4)no3)CC2)cc1`: the cell count in assay [1] is 229. In addition, the inhibition is 4.2% (inactive) in assay [1], -139% (inactive) in assay [3], 5.55% (inactive) in assay [7] and -19% (inactive) in assay [8]. In addition, the inhibition of aggregation in assay [2] was -5.2% (inactive). Moreover, the nuclei count is 81.6% in assay [2] and 124% in assay [3]. Moreover, the figures for the fluorescence slope in assay [4] and in assay [6] were -0.456 (inactive) and 0.00542 (inactive), respectively. In assay [5], the NADPH fluorescence slope is -1.9e-05 (inactive).

In the case of `Cn1cc(CC(=O)Nc2cccc(C#N)c2)c2ccccc21`, in assay [1], the cell count was 414. Moreover, the inhibition in assay [1] was -0.7% (inactive); in assay [3] it was 13.7% (inactive); in assay [7] it was 3.88% (inactive); in assay [8], -0.551% (inactive). Moreover, the inhibition of aggregation in assay [2] was 23.9% (inactive). In addition, the nuclei count in assay [2] was determined as 83.5%; in assay [3], 97.2%. Besides, the figures for the fluorescence slope in assay [4] and in assay [6] were -0.47 (inactive) and 0.00535 (inactive), respectively. For the same molecule, the NADPH fluorescence slope in assay [5] was -1.8e-05 (inactive).

For the molecule `O=C(O)c1[nH]nc2c1COc1ccccc1-2`, the cell count in assay [1] amounted to 308. For the same molecule, the inhibition is 13.1% (inactive) in assay [1], 14.8% (inactive) in assay [3], 14.5% (inactive) in assay [7] and 22.3% (inactive) in assay [8]. Moreover, in assay [2], the inhibition of aggregation is -9.9% (inactive). Moreover, the values for the nuclei count in assay [2] and in assay [3] were 97% and 102%, respectively. Moreover, the figures for the fluorescence slope in assay [4] and in assay [6] were -0.551 (inactive) and 0.00437 (inactive), respectively. In assay [5], the NADPH fluorescence slope is -0.000118 (inactive).

A word on the inhibition: it is the relative decrease from the control value, in per cent.

(Values after PubChem BioAssay.)
